ChEMBL document CHEMBL1124186, “Synthesis and evaluation of tylosin-related macrolides modified at the aldehyde function: a new series of orally effective antibiotics” (1988)
Converted amounts (≈) assume the structure as drawn.

Columns and labels:
Haemophilus influenzae = assay: In vitro antimicrobial activity against Haemophilus influenzae.; type: functional
Mus musculus [1] = assay: Peripheral plasma levels in mice after oral administration of 50 mg/kg dose for 2 hr; type: functional, organism-based; parameters: dose 50 mg/kg
How it was run: (§1)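 Mice were given the compound orally and sampled for peripheral plasma at each time point. Plasma was assayed microbiologically against Micrococcus luteus seeded in Antibiotic Medium 1. Inhibition zone sizes were read, and concentrations were calculated from each compound's own standard curve. Each value is the mean of five mice per time point.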

Mus musculus [2] = assay: Peripheral plasma levels in mice after oral administration of 50 mg/kg dose for 4 hr; type: functional, organism-based; parameters: dose 50 mg/kg; how it was run: as §1
Mus musculus [3] = assay: Peripheral plasma levels in mice after oral administration of 50 mg/kg dose for 0.25 hr; type: functional, organism-based; parameters: dose 50 mg/kg; how it was run: as §1
Mus musculus [4] = assay: Peripheral plasma levels in mice after oral administration of 50 mg/kg dose for 1 hr; type: functional, organism-based; parameters: dose 50 mg/kg; how it was run: as §1
Rattus norvegicus [5] = assay: Peripheral plasma levels in rats after oral administration of 100 mg/kg dose for 0.25 hr; type: functional, organism-based; parameters: dose 100 mg/kg
How it was run: (§2)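 Rats received 100 mg/kg orally and were sampled for peripheral plasma. Concentrations were measured by Micrococcus luteus agar-diffusion microbiological assay in Antibiotic Medium 1, with zone sizes converted using the standard curve for the appropriate compound. Each value is the average of three rats per time point.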

Rattus norvegicus [6] = assay: Peripheral plasma levels in rats after oral administration of 100 mg/kg dose for 0.5 hr; type: functional, organism-based; parameters: dose 100 mg/kg; how it was run: as §2
Rattus norvegicus [7] = assay: Peripheral plasma levels in rats after oral administration of 100 mg/kg dose for 1 hr; type: functional, organism-based; parameters: dose 100 mg/kg; how it was run: as §2
Rattus norvegicus [8] = assay: Peripheral plasma levels in rats after oral administration of 100 mg/kg dose for 2 hr; type: functional, organism-based; parameters: dose 100 mg/kg; how it was run: as §2
Rattus norvegicus [9] = assay: Peripheral plasma levels in rats after oral administration of 100 mg/kg dose for 4 hr; type: functional, organism-based; parameters: dose 100 mg/kg; how it was run: as §2
Staphylococcus aureus = assay: In vitro antimicrobial activity against Staphylococcus aureus X1; type: functional
Streptococcus pyogenes [10] = assay: In vivo effective dose against experimental infections in rodent caused by Streptococcus pyogenes C203 when administered sc; type: functional
Streptococcus pneumoniae = assay: In vitro antimicrobial activity against Streptococcus pneumoniae; type: functional
[11] = system: Staphylococcus epidermidis; assay: In vitro antimicrobial activity against Staphylococcus epidermidis EPI1; type: functional
Enterococcus faecium = assay: In vitro antimicrobial activity against Streptococcus faecium X66; type: functional, streptococcus fae-cium
Streptococcus pyogenes [12] = assay: In vitro antimicrobial activity against Streptococcus pyogenes C203; type: functional
Mus musculus [13] = assay: Peripheral plasma levels in mice after oral administration of 50 mg/kg dose for 0.5 hr; type: functional, organism-based; parameters: dose 50 mg/kg; how it was run: as §1
Streptococcus pyogenes [14] = assay: In vivo effective dose against experimental infections in rodent caused by Streptococcus pyogenes C203 when administered orally; type: functional; conditions: po
Mus musculus [15] = assay: Peripheral plasma levels in mice after oral administration of 100 mg/kg dose for 0.25 hr; type: functional, organism-based; parameters: dose 100 mg/kg; how it was run: as §1
Mus musculus [16] = assay: Peripheral plasma levels in mice after oral administration of 100 mg/kg dose for 0.5 hr; type: functional, organism-based; parameters: dose 100 mg/kg; how it was run: as §1
Mus musculus [17] = assay: Peripheral plasma levels in mice after oral administration of 100 mg/kg dose for 1 hr; type: functional, organism-based; parameters: dose 100 mg/kg; how it was run: as §1

Row | MIC (Haemophilus influenzae) [µg/mL] | MIC (Staphylococcus aureus) [µg/mL] | MIC (Streptococcus pneumoniae) [µg/mL] | MIC [11] [µg/mL] | MIC (Enterococcus faecium) [µg/mL] | MIC (Streptococcus pyogenes [12]) [µg/mL] | Compound | Concentration (Mus musculus [1]) [µg/mL] | Concentration (Mus musculus [3]) [µg/mL] | Concentration (Mus musculus [4]) [µg/mL] | Concentration (Rattus norvegicus [5]) [µg/mL] | Concentration (Rattus norvegicus [6]) [µg/mL] | Concentration (Rattus norvegicus [7]) [µg/mL] | Concentration (Rattus norvegicus [8]) [µg/mL] | Concentration (Rattus norvegicus [9]) [µg/mL] | ED50 (Streptococcus pyogenes [10]) [mg/kg] | Concentration (Mus musculus [13]) [µg/mL] | ED50 (Streptococcus pyogenes [14]) [mg/kg] | further results
1 | 16 (≈ 20.6 µM) | 0.25 (≈ 0.322 µM) | 2 (≈ 2.58 µM) | 0.12 (≈ 0.155 µM) | 8 (≈ 10.3 µM) | 0.25 (≈ 0.322 µM) | CC[C@H]1OC(=O)C[C@@H](O)[C@H](C)[C@@H](O[C@@H]2O[C@H](C)[C@@H](O)[C@H](N(C)C)[C@H]2O)[C@@H](CCF)C[C@@H](C)C(=O)/C=C/C(C)=C/[C@@H]1CO[C@@H]1O[C@H](C)[C@@H](O)[C@@H](OC)[C@H]1OC | 0.4 | < 0.1 | 0.2 | 0.3 | 0.5 | 0.1 | 1.9 | 1.5 | 5 | < 0.1 | 8 | Concentration (Mus musculus [2]): 0.1 µg/mL
2 | > 128 | 1 (≈ 0.955 µM) | 32 (≈ 30.6 µM) | 1 (≈ 0.955 µM) | > 128 | 2 (≈ 1.91 µM) | CC[C@H]1OC(=O)C[C@@H](O)[C@H](C)[C@@H](O[C@@H]2O[C@H](C)[C@@H](O[C@H]3C[C@@](C)(O)[C@@H](O)[C@H](C)O3)[C@H](N(C)C)[C@H]2O)[C@@H](CCN2C(=O)c3ccccc3C2=O)C[C@@H](C)C(=O)/C=C/C(C)=C/[C@@H]1CO[C@@H]1O[C@H](C)[C@@H](O)[C@@H](OC)[C@H]1OC | 1.3 | 2.4 | 1.6 | 0.5 | 1.6 | 2.1 | 1.4 | 1.4 | > 6.3 | 2.2 | 23 | Concentration (Mus musculus [15]): 13.1 µg/mL; Concentration (Mus musculus [16]): 6 µg/mL; Concentration (Mus musculus [17]): 6.9 µg/mL
